Data taken from ChEMBL document CHEMBL4706596, “Synthesis, biological evaluation, in silico modeling and crystallization of novel small monocationic molecules with potent antiproliferative activity by dual mechanism” (Eur J Med Chem, 2020).

Columns and labels:
[1] = Inhibition of [methyl-14C]choline uptake in human HT-29 cells at 10 uM incubated for 10 mins followed by removal of medium containing compound and subsequent addition of [methyl-14C]choline measured after 5 mins relative to control; format: functional; details: HT-29, 10 min
Summary of the method: (§1)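 Cells at 200,000/well were incubated for 10 min at 37 °C in medium with or without CKα1 inhibitor. The medium was then removed and cells were exposed to [methyl-¹⁴C]choline (31 Ci/mol) for 5 min at 37 °C. Uptake was stopped by aspiration and two ice-cold PBS washes containing choline. Inhibition is expressed as % of untreated control.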

[2] = molecular target: T1, Choline kinase alpha (Homo sapiens, UniProt P35790); assay: (§2) Inhibition of human CKalpha1 assessed as reduction in 14C incorporation from [methyl-14C]choline to phosphatidylcholine at 30 uM using [methyl-14C]choline as substrate preincubated for 5 mins in presence of ATP and MgCl2 followed by substrate addition and measured after 10 mins by liquid scintillation counting method relative to control; details: time 15.0 min
Summary of the method: (§3)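 Purified human CKα1 (20 ng) in 100 mM Tris pH 8.5 with 10 mM MgCl₂ and 10 mM ATP, DMSO ≤0.1%, was preincubated 5 min at 37 °C. Reaction was started with 1 mM [methyl-¹⁴C]choline (4500 dpm/nmol), run 10 min at 37 °C and stopped in boiling water. Product was separated by silica TLC, scraped and scintillation-counted against DMSO controls. At least three experiments were run; IC50 was obtained from sigmoidal dose-response fits.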
Target sequence in this assay (P35790 whole entry, looked up): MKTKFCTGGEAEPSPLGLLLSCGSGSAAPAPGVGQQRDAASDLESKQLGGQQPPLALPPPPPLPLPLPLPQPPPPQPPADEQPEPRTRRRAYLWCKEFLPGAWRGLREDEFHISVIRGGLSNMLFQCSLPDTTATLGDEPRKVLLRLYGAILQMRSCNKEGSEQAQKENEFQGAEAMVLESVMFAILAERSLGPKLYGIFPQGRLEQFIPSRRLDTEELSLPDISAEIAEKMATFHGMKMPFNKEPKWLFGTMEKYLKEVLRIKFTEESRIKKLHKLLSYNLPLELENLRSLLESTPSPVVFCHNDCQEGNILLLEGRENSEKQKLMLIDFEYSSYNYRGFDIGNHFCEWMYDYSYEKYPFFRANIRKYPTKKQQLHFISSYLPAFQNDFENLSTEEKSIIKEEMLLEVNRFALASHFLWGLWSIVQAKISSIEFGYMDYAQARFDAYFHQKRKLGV

[3] = Inhibition of [methyl-14C]choline uptake in human HepG2 cells at 10 uM incubated for 10 mins followed by removal of medium containing compound and subsequent addition of [methyl-14C]choline measured after 5 mins relative to control; format: functional; details: HepG2, 10 min; summary of the method: as §1
[4] = Inhibition of [methyl-14C]choline uptake in human HT-29 cells at 30 uM incubated for 10 mins followed by removal of medium containing compound and subsequent addition of [methyl-14C]choline measured after 5 mins relative to control; format: functional; details: HT-29, 10 min; summary of the method: as §1
[5] = system: CCRF-CEM; assay: Antiproliferative activity against human CCRF-CEM cells assessed as inhibition of cell proliferation incubated for 72 hrs by MTT assay; format: functional
Summary of the method: (§4)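 Cells seeded at 8 × 10³/well and held 18 h at 37 °C, 5% CO₂. Medium then replaced with compound at several concentrations for 72 h at 37 °C, followed by MTT viability read-out. GI50 is taken against cells given the maximum DMSO (0.25%), which is set as 100% viability. Dose-response curves come from at least three independent experiments run in triplicate and are reported as mean ± SE.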

[6] = molecular target: T1, Choline kinase alpha; assay: as §2, with “10” for “30”; details: time 15.0 min; summary of the method: as §3
Target sequence in this assay (P35790 whole entry, looked up): as above

[7] = system: HeLa; assay: Antiproliferative activity against human HeLa cells assessed as inhibition of cell proliferation incubated for 72 hrs by MTT assay; format: functional; summary of the method: as §4
[8] = Inhibition of [methyl-14C]choline uptake in human HepG2 cells at 30 uM incubated for 10 mins followed by removal of medium containing compound and subsequent addition of [methyl-14C]choline measured after 5 mins relative to control; format: functional; details: HepG2, 10 min; summary of the method: as §1
[9] = system: HT-29; assay: Antiproliferative activity against human HT-29 cells assessed as inhibition of cell proliferation incubated for 72 hrs by MTT assay; format: functional; summary of the method: as §4
[10] = system: RS4-11; assay: Antiproliferative activity against human RS4-11 cells assessed as inhibition of cell proliferation incubated for 72 hrs by MTT assay; format: functional; summary of the method: as §4
[11] = system: CCRF-CEM; assay: Antiproliferative activity against human CCRF-CEM cells assessed as inhibition of cell proliferation; format: functional; summary of the method: as §4
[12] = system: RS4-11; assay: Antiproliferative activity against human RS4-11 cells assessed as inhibition of cell proliferation; format: functional; summary of the method: as §4
[13] = system: HeLa; assay: Antiproliferative activity against human HeLa cells assessed as inhibition of cell proliferation; format: functional; summary of the method: as §4
[14] = system: HT-29; assay: Antiproliferative activity against human HT-29 cells assessed as inhibition of cell proliferation; format: functional; summary of the method: as §4
[15] = molecular target: T1, Choline kinase alpha; assay: Binding affinity to human CKalpha1 assessed as dissociation constant by spectroflurometry
Summary of the method: (§5)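 Purified human CK (cloned as reported earlier) at 1 µM was titrated with compound in 25 mM Tris, 150 mM NaCl, pH 7.5 at 25 °C. Compound ranges were 0.1–10 µM for CKα1 and 0.5–200 µM for CKβ. Tryptophan quenching was read with excitation at 280 nm, emission 300–400 nm and 5 nm slits. DMSO-matched controls were run, and Kd was fitted to a single-site model. Results are given as mean ± SD.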
Target sequence in this assay (P35790 whole entry): as the sequence (P35790 whole entry, looked up) above

[16] = species on record: Homo sapiens; assay: Selectivity index, ratio of Kd for human CKbeta to Kd for human CKalpha1
[17] = molecular target: Choline/ethanolamine kinase (Homo sapiens, UniProt Q9Y259); assay: Binding affinity to human CKbeta assessed as dissociation constant by spectroflurometry; summary of the method: as §5
[18] = molecular target: T1, Choline kinase alpha; assay: as §2, with “[…]” for “phosphatidylcholine at 30 uM”; summary of the method: as §3
Target sequence in this assay (P35790 whole entry): as the sequence (P35790 whole entry, looked up) above

[19] = molecular target: T1, Choline kinase alpha; assay: as §2, with “50” for “30”; details: time 15.0 min; summary of the method: as §3
Target sequence in this assay (P35790 whole entry, looked up): as above

Sequence of Choline/ethanolamine kinase (Q9Y259 whole entry): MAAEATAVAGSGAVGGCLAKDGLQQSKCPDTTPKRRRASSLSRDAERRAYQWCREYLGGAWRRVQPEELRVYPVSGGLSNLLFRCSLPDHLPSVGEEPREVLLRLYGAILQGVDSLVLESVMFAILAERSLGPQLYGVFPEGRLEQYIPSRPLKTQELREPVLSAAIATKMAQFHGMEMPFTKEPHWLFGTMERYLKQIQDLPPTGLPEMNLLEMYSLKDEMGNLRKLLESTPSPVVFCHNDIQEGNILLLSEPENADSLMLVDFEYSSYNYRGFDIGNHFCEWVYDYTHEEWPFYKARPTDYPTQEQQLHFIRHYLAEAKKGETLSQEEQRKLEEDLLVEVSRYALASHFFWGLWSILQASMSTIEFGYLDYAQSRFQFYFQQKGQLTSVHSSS

Compound	inhibition [2]	GI50 [5]	inhibition [6]	GI50 [7]	GI50 [9]	GI50 [10]	Kd [15]	also measured
FC(F)(F)c1ccc(C[N+]23CCC(CC2)CC3)cc1	24.7%	> 100 µM	8.07%	90.8 µM	> 100 µM	> 100 µM	–	inhibition at 10 µM [1]: 9.1%; inhibition at 10 µM [3]: 5.1%; inhibition at 30 µM [4]: 2.4%; inhibition at 30 µM [8]: 17.7%
OC1C[N+]2(Cc3ccc(-c4ccccc4)cc3)CCC1CC2 (stereo unspecified)	53%	16.9 µM	45.6%	27.5 µM	34 µM	1.7 µM	–	–
CN(c1ccccc1)c1cc[n+](Cc2ccc(-c3ccc(C[n+]4ccc(N(C)c5ccccc5)c5ccc(Cl)cc54)cc3)cc2)c2cc(Cl)ccc12	–	–	–	–	–	–	–	GI50 [11]: 0.61 µM; GI50 [12]: 0.17 µM; GI50 [13]: 0.83 µM; GI50 [14]: 0.4 µM
CN(C)c1cc[n+](Cc2ccccc2)cc1	37.2%	54.3 µM	–	44.2 µM	> 100 µM	30.3 µM	14 µM	–
OC1C[N+]2(Cc3ccc(C(F)(F)F)cc3)CCC1CC2 (stereo unspecified)	–	> 100 µM	–	82.3 µM	> 100 µM	> 100 µM	–	inhibition at 10 µM [1]: 17.6%; inhibition at 10 µM [3]: 14.3%; inhibition at 30 µM [4]: 21.6%; inhibition at 30 µM [8]: 15.1%
CN(c1ccccc1)c1cc[n+](Cc2ccc(C(F)(F)F)cc2)c2cc(Cl)ccc12	–	2.1 µM	–	2.1 µM	3 µM	2.7 µM	–	–
CN(C)c1cc[n+](Cc2ccc(CCCCc3ccc(C[n+]4ccc(N(C)C)cc4)cc3)cc2)cc1	–	–	–	–	–	–	–	GI50 [11]: 0.21 µM; GI50 [12]: 1 µM; GI50 [13]: 1.9 µM; GI50 [14]: 1.9 µM
c1ccc(-c2ccc(C[n+]3ccc(N4CCCC4)cc3)cc2)cc1	28%	0.18 µM	–	0.95 µM	0.16 µM	0.22 µM	0.67 µM	inhibition at 10 µM [1]: 56.7%; inhibition at 10 µM [3]: 70.3%; inhibition at 30 µM [4]: 79.5%; inhibition at 30 µM [8]: 84.3%
CN(c1ccccc1)c1cc[n+](Cc2ccc(-c3ccccc3)cc2)c2cc(Cl)ccc12	76%	1.7 µM	38.6%	1.7 µM	0.85 µM	1.4 µM	0.185 µM	inhibition at 10 µM [1]: 85.5%; inhibition at 10 µM [3]: 87.2%; inhibition at 30 µM [4]: 93.3%; Ratio [16]: 108; Kd [17]: 20 µM; IC50 [18]: 12.6 µM; inhibition at 30 µM [8]: 94.8%
CN(c1ccc(Cl)cc1)c1cc[n+](Cc2ccc(C(F)(F)F)cc2)c2cc(Cl)ccc12	14.5%	2 µM	10.4%	2.6 µM	1.3 µM	1.3 µM	–	–
CN(C)c1cc[n+](Cc2ccc(C(F)(F)F)cc2)cc1	33.5%	18 µM	25.4%	23.2 µM	11.2 µM	7.9 µM	–	inhibition at 10 µM [1]: 14.3%; inhibition at 10 µM [3]: 11.7%; inhibition at 30 µM [4]: 22.7%; inhibition at 30 µM [8]: 16.9%
CN(C)c1ccncc1	–	–	–	–	–	–	35 µM	–
CN(c1ccccc1)c1ccnc2cc(Cl)ccc12	–	–	–	–	–	–	82 µM	–
FC(F)(F)c1ccc(C[n+]2ccc(N3CCCCCC3)c3ccc(Cl)cc32)cc1	52.7%	4.6 µM	34.7%	4.7 µM	5.4 µM	3.2 µM	–	–
CN(C)c1cc[n+](Cc2ccc(-c3ccccc3)cc2)cc1	26.4%	0.43 µM	18.9%	0.74 µM	0.29 µM	0.83 µM	1.7 µM	–
c1ccc(-c2ccc(C[n+]3ccc(N4CCCCCC4)c4ccccc43)cc2)cc1	–	8.6 µM	–	14.8 µM	17.5 µM	12.8 µM	–	–
c1ccc(-c2ccc(C[N+]34CCC(CC3)CC4)cc2)cc1	30.2%	11.8 µM	26.6%	29.9 µM	24.7 µM	2.6 µM	–	–
CN(c1ccccc1)c1cc[n+](Cc2ccccc2)c2cc(Cl)ccc12	28.4%	2.2 µM	23.1%	16.3 µM	4.5 µM	3 µM	0.89 µM	Ratio [16]: 41; inhibition [19]: 18.6%; Kd [17]: 36 µM
FC(F)(F)c1ccc(C[n+]2ccc(N3CCCC3)cc2)cc1	–	12 µM	–	42.1 µM	8.1 µM	7.6 µM	–	–
Clc1ccc2c(N3CCCCCC3)cc[n+](Cc3ccccc3)c2c1	27.5%	0.56 µM	35.8%	16.2 µM	4.6 µM	0.03 µM	0.4 µM	Ratio [16]: 83; inhibition [19]: 38.7%; Kd [17]: 33 µM
Clc1ccc2c(N3CCCC3)cc[n+](Cc3ccccc3)c2c1	35%	3.4 µM	31.5%	19.6 µM	4.1 µM	1.23 µM	–	–
CN(c1ccc(Cl)cc1)c1cc[n+](Cc2ccc(-c3ccccc3)cc2)cc1	–	0.3 µM	–	0.91 µM	0.23 µM	0.14 µM	–	inhibition at 10 µM [1]: 78.4%; inhibition at 10 µM [3]: 83.3%; inhibition at 30 µM [4]: 95%; inhibition at 30 µM [8]: 94.8%
FC(F)(F)c1ccc(C[n+]2ccc(N3CCCC3)c3ccc(Cl)cc32)cc1	24.9%	3 µM	–	15 µM	12.9 µM	1 µM	–	–
c1ccc(C[n+]2ccc(N3CCCC3)cc2)cc1	19.6%	5.3 µM	11.1%	66 µM	38 µM	8.3 µM	24 µM	inhibition [19]: 27.8%
Clc1ccc2c(N3CCCC3)cc[n+](Cc3ccc(-c4ccccc4)cc3)c2c1	46.3%	0.04 µM	36.9%	0.28 µM	0.04 µM	0.05 µM	–	–
Clc1ccc2c(N3CCCCCC3)ccnc2c1	–	–	–	–	–	–	45 µM	–
c1cc(N2CCCC2)ccn1	–	–	–	–	–	–	49 µM	–
